In ChEMBL document CHEMBL4808254, “Further SAR studies on natural template based neuroprotective molecules for the treatment of Alzheimer's disease” (Bioorg Med Chem, 2021):
Activity calls are given as the source filed them. The rule behind the calls is not given here.

Experiments:
[1] = Antioxidant activity assessed as DPPH radical scavenging activity at 20 uM measured after 25 mins by microplate reader based assay relative to control; format: functional
Summary of the method: (§1)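 Test compound at serial concentrations (single 20 µM for percent values) mixed 1:1 with 200 µM DPPH in methanol; 25 min at 37 °C with shaking at 300 rpm; absorbance read at 517 nm. Percent scavenging taken against DPPH control; IC50 is the concentration that removes 50% of radical. Mean ± SD of three independent experiments.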

Cholinesterase = Cholinesterase (Equus caballus, UniProt P81908); assay: Inhibition of equine serum BChE using butyrylthiocholine iodide as substrate preincubated with enzyme for 30 mins followed by substrate addition and measured after 30 mins by Ellman's method; format: cell-free
Cholinesterase, sequence (P81908 whole entry): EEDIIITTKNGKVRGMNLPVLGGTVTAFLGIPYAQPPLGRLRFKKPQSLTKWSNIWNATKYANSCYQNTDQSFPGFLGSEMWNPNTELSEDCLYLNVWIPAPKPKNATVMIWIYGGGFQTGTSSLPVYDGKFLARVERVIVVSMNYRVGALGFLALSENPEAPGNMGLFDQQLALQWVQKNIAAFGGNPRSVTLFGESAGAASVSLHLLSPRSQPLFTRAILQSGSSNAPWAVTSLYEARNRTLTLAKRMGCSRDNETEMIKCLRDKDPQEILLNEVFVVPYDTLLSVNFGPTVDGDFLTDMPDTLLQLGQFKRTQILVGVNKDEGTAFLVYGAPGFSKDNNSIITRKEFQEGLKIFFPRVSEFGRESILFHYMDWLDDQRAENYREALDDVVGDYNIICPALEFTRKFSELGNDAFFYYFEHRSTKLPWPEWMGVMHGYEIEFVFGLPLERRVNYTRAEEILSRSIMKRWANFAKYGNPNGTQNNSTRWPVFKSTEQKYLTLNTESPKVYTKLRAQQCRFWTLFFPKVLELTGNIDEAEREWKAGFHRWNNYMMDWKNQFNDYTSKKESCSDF
Summary of the method: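 Equine BChE (0.06 U/mL) preincubated with a range of inhibitor concentrations, 37 °C, 30 min. BTCI (15 mM) then added for 30 min, followed by DTNB (1.5 mM). A415 recorded. Mean ± SD of two or three independent experiments, each in triplicate.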

[2] = Antioxidant activity assessed as DPPH radical scavenging activity measured after 25 mins by microplate reader based assay; format: functional; summary of the method: as §1
Acetylcholinesterase [3] = target: T1, Acetylcholinesterase (Homo sapiens, UniProt P22303); assay: Inhibition of AChE in human erythrocytes using acetylthiocholine iodide as substrate preincubated with enzyme for 30 mins followed by substrate addition and measured after 30 mins by Ellman's method; format: cell-based, Erythrocyte
T1 sequence (P22303 whole entry): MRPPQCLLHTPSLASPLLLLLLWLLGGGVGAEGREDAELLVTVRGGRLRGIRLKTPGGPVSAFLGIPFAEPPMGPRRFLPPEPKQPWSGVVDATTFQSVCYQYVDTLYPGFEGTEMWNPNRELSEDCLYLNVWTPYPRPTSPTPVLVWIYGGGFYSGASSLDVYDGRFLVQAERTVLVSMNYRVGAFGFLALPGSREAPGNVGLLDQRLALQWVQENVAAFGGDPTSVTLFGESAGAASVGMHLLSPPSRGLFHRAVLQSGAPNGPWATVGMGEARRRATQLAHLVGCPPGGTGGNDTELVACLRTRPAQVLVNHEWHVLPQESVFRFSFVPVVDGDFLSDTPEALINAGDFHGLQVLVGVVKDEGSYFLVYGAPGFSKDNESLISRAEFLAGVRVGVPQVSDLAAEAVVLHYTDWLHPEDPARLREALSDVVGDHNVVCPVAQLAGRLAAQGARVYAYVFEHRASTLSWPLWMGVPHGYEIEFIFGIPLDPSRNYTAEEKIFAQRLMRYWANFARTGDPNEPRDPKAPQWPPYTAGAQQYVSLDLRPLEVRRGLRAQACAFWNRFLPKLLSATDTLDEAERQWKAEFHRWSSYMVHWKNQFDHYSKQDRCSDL

Acetylcholinesterase [4] = target: T1, Acetylcholinesterase; assay: Inhibition of AChE in human erythrocytes using acetylthiocholine iodide as substrate at 20 uM preincubated with enzyme for 30 mins followed by substrate addition and measured after 30 mins by Ellman's method relative to control; format: cell-based; settings: Erythrocyte, time 60.0 min
Summary of the method: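 hAChE (0.022 U/mL) preincubated with inhibitor at 20 µM, 37 °C, 30 min. ATCI (1.5 mM) then added and incubated a further 30 min, followed by DTNB (0.15 mM). Absorbance read at 415 nm. % inhibition = [(Ac − Ai)/Ac] × 100 against an uninhibited enzyme. Mean ± SD of two or three experiments run in triplicate.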

Acetylcholinesterase [5] = target: T1, Acetylcholinesterase; assay: Mixed inhibition of human erythrocyte AChE using different concentration of acetylthiocholine iodide as substrate preincubated with enzyme for 30 mins by Lineweaver-Burk plot analysis; format: tissue-based
Summary of the method: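 hAChE preincubated with inhibitor at three concentrations, 37 °C, 30 min. ATCI added at 0.5, 1.0, 1.5, 2.0 and 2.5 mM, then DTNB (0.15 mM). A415 recorded. Lineweaver-Burk double-reciprocal analysis used to assign the mechanism. Duplicate runs; mean ± SD of two independent experiments.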

[6] = Permeability of the compound in PBS buffer at pH 7.4 at 500 uM incubated for 18 hrs by PAMPA-BBB assay
[7] = Metal chelating activity assessed as mole fraction required to show 1:1 stoichiometry for compound-Fe3+ complex formation measured after 24 hrs in presence Fecl3.6H2O by Job's plot analysis
Summary of the method: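 Stoichiometry by molar-ratio titration of compound against FeCl3 in methanol (0–10 ratio) at room temperature with UV spectra recorded. Job's plot built from Fe(III) mole fraction against absorbance. Means of duplicate runs.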

[8] = target: Cholinesterase (Equus caballus) (UniProt P81908); assay: Mixed inhibition of equine serum BChE using different concentration of butyrylthiocholine iodide as substrate preincubated with enzyme for 30 mins by Lineweaver-Burk plot analysis; format: cell-free
Cholinesterase (Equus caballus), sequence (P81908 whole entry): as the sequence (P81908 whole entry) above
Summary of the method: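 eqBChE preincubated with inhibitor at three concentrations, 37 °C, 30 min. BTCI added at 5, 10, 15, 20 and 25 mM, then DTNB (1.5 mM). Absorbance read at 415 nm. Double-reciprocal 1/[S] vs 1/V plots used to assign inhibition type. Duplicate runs; mean ± SD of two independent experiments.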

Mus musculus = assay: Reversal of scopolamine induced cognitive memory impairment in C57BL/6 mouse assessed as escape latency time at 10 mg/kg, po administered 30 mins prior to scopolamine injection daily for 14 days by Morris water maze test (reference value: 50.11 +/-5.91 secs); format: functional; settings: time 14 day
N2a [9] = assay: Cytotoxicity against mouse N2a cells assessed as effect on cell viability at 0.01 to 20 uM measured after 24 hrs by MTT assay; format: cell-based; settings: dose 0.01-20 µM
Summary of the method: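 Neuro2a cells seeded at 1 × 10^4/well and left overnight to adhere. Exposed to 0.01, 0.1, 1, 2.5, 5, 10 or 20 µM in triplicate for 24 h at 37 °C in 5% CO2. Viability then read by MTT and expressed as percent of untreated cells. Mean ± SE of three independent experiments.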

N2a [10] = assay: Neuroprotective activity against H2O2-induced neurotoxicity in mouse N2a cells assessed as increase in cell viability at 1 to 20 uM preincubated for 24 hrs followed by co-incubation with H2O2 and measured after 24 hrs by MTT assay; format: functional, cell-based; settings: dose 1-20 µM, time 48.0 hrs
Summary of the method: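 N2a cells seeded at 1 × 10^4/well and left overnight. Pre-incubated 24 h with 1, 2.5, 5, 10 or 20 µM, then co-incubated with 600 µM H2O2 for a further 24 h. MTT added for 4 h at 37 °C and formazan extracted in 0.04 N HCl/isopropanol for 1 h. OD read at 570 nm; viability as percent of untreated control. Three independent experiments, mean ± SEM.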

[11] = Metal chelating activity assessed as compound-Fe3+ complex formation at 600 uM measured after 24 hrs at pH 4.2 in presence Fecl3.6H2O by UV-Vis spectroscopic analysis
Summary of the method: (§2)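 600 µM compound and 600 µM FeCl3·6H2O, both in methanol, mixed in equal volume and shaken at 1000 rpm for 24 h at 25 °C, then UV-scanned. For pH 7.4, diluted DIPEA added before rescanning. Spectra recorded from 300 to 700 nm, with the d–d region at 400–700 nm. Run in duplicate.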

[12] = Metal chelating activity assessed as compound-Fe3+ complex formation at 600 uM measured after 24 hrs at pH 7.4 in presence Fecl3.6H2O by UV-Vis spectroscopic analysis; summary of the method: as §2
[13] = target: Cholinesterase (Equus caballus) (UniProt P81908); assay: Inhibition of equine serum BChE using butyrylthiocholine iodide as substrate at 20 uM preincubated with enzyme for 30 mins followed by substrate addition and measured after 30 mins by Ellman's method relative to control; format: cell-free; settings: time 60.0 min
Summary of the method: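 Equine BChE (0.06 U/mL) preincubated with inhibitor at 20 µM, 37 °C, 30 min. BTCI (15 mM) then added and incubated a further 30 min, followed by DTNB (1.5 mM). Absorbance read at 415 nm. % inhibition taken relative to an enzyme-only control. Mean ± SD of two or three experiments run in triplicate.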

SMILES	Activity [1]	IC50 (Cholinesterase)	IC50 [2]	IC50 (Acetylcholinesterase [3])	inhibition (Acetylcholinesterase [4])	also measured
COc1cc(/C=C/C(=O)N2CCN(Cc3ccc(F)cc3)CC2)ccc1O	23.1%	14.8 µM	51.9 µM	14.5 µM	–	–
COc1cc(/C=C/C(=O)N2CCN(Cc3cccc([N+](=O)[O-])c3)CC2)ccc1O	–	14.6 µM	–	–	38.8%	–
COc1cc(/C=C/C(=O)N2CCN(Cc3cccc(C)c3)CC2)ccc1O	26.3%	14.7 µM	66 µM	–	45.5%	–
COc1cc(/C=C/C(=O)N2CCN(Cc3ccccc3Cl)CC2)ccc1O	–	15.2 µM	–	–	47%	–
COc1cc(/C=C/C(=O)N2CCN(Cc3ccc(C)cc3)CC2)ccc1O	–	14.8 µM	–	–	43.2%	–
COc1cc(/C=C/C(=O)NCC(=O)NCCc2c[nH]c3ccc(Cl)cc23)ccc1O	47.3%	1.29 µM	23.6 µM	0.84 µM	–	–
COc1ccc2[nH]cc(CCNC(=O)CNC(=O)/C=C/c3ccc(O)c(OC)c3)c2c1	51.9%	1.23 µM	20.2 µM	0.96 µM	–	inhibition (Acetylcholinesterase [5]): Active; Papp at 18 h, 500 µM [6]: 8.51 ×10⁻⁶ cm/s; Activity [7]: 50%; inhibition [8]: Active; Time (Mus musculus): 32.28 s; Activity (N2a [9]): Non-Toxic; Activity (N2a [10]): Active; Activity [11]: Active; Activity [12]: Active
COc1cc(/C=C/C(=O)N2CCN(Cc3ccc(C#N)cc3)CC2)ccc1O	–	15.6 µM	–	–	39.4%	–
COc1cc(/C=C/C(=O)NCCC(=O)Nc2ccccc2)ccc1O	10.6%	16.4 µM	95.6 µM	14.8 µM	–	–
COc1cc(/C=C/C(=O)N2CCN(Cc3ccccc3C)CC2)ccc1O	–	15.1 µM	–	–	43.1%	–
COc1cc(/C=C/C(=O)N2CCN(Cc3cccc(F)c3)CC2)ccc1O	40.2%	14 µM	26.6 µM	13.1 µM	–	inhibition (Acetylcholinesterase [5]): Active; Papp at 18 h, 500 µM [6]: 9.57 ×10⁻⁶ cm/s; inhibition [8]: Active
COc1cc(/C=C/C(=O)N2CCN(Cc3ccccc3)CC2)ccc1O	38.4%	–	31.3 µM	13.3 µM	–	inhibition [13]: 45.1%
COc1cc(/C=C/C(=O)NCC(=O)Nc2ccc3[nH]ccc3c2)ccc1O	–	–	57.4 µM	–	–	–
COc1cc(/C=C/C(=O)N2CCN(Cc3ccccc3C#N)CC2)ccc1O	–	14.9 µM	–	–	45.4%	–
COc1cc(/C=C/C(=O)O)ccc1O [FERULATE]	33.1%	–	58.3 µM	–	15.1%	inhibition [13]: 17.1%
COc1cc(/C=C/C(=O)NCCC(=O)Nc2ccc(Cl)cc2)ccc1O	18.7%	7.13 µM	84.2 µM	5.32 µM	–	–
COc1ccc(CN2CCN(C(=O)/C=C/c3ccc(O)c(OC)c3)CC2)cc1	30.5%	–	46.4 µM	16.4 µM	–	inhibition [13]: 45.1%
COc1cc(/C=C/C(=O)N2CCN(Cc3cccc(Cl)c3)CC2)ccc1O	23.1%	14.8 µM	61.5 µM	15.4 µM	–	–
COc1cccc(CN2CCN(C(=O)/C=C/c3ccc(O)c(OC)c3)CC2)c1	–	–	–	15.2 µM	–	inhibition [13]: 49.1%
COc1cccc(N2CCN(C(=O)/C=C/c3ccc(O)c(OC)c3)CC2)c1	–	–	62 µM	–	–	–
COc1cc(/C=C/C(=O)N2CCN(Cc3cccc(C#N)c3)CC2)ccc1O	–	14.7 µM	–	–	42.4%	–
COc1cc(/C=C/C(=O)N2CCN(Cc3ccc(Cl)cc3)CC2)ccc1O	32.4%	15.9 µM	62.4 µM	–	37.3%	–
COc1cc(/C=C/C(=O)NCC(=O)NCCc2c[nH]c3ccccc23)ccc1O	38.5%	3.14 µM	29.1 µM	1.42 µM	–	–
COc1cc(/C=C/C(=O)N2CCN(Cc3ccccc3F)CC2)ccc1O	–	15.9 µM	–	–	34.2%	–
COc1cccc(NC(=O)CCNC(=O)/C=C/c2ccc(O)c(OC)c2)c1	21.3%	11.3 µM	–	2.41 µM	–	–
